Legend:
Mus musculus [1] = experiment: The in vivo tissue distribution of mouse bone with Propranolol administration after 20 min, value was fractional dose per fractional body weight of the organ; assay type: ADME, organism-based, Bone element
Procedure, shortened: (§1)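 Male CF-1 mice (25–30 g) anaesthetised with 2 mg sodium pentobarbital ip; blocked group given 0.1 mL of […] propranolol iv via tail vein (200 μg, 6.6 mg/kg), tracer 30 min later. 0.1 mL of 1–2 mCi/mL [18F]-labelled enantiomer iv via tail vein; killed by cervical dislocation, organs weighed and counted against weighed standards. %ID/g × body weight/100 gives unitless uptake; five mice per point (heart, blood, lung, kidney, liver, bone); mean ± SD.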

Mus musculus [2] = experiment: The in vivo tissue distribution of mouse bone with Propranolol preadministration in 20 min, value was fractional dose per fractional body weight of the organ; assay type: ADME, organism-based, Bone element
Procedure, shortened: (§2)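 Male CF-1 mice (25–30 g), anesthetised with 2 mg sodium pentobarbital ip 30 min before tracer. Where blocked, propranolol iv via tail vein (0.1 mL of […]; […]) about 30 min before tracer. Tracer given by tail vein, 0.1 mL at 1–2 mCi/mL. Mice killed by cervical dislocation at set times, organs weighed and counted. %ID/g × body weight/100 gives unitless uptake. Heart, brain, blood, lung, kidney, liver and bone n=5; average ± SD.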

Mus musculus [3] = experiment: The in vivo tissue distribution of mouse heart with Propranolol preadministration in 180 min, value was fractional dose per fractional body weight of the organ; assay type: ADME, organism-based; conditions: 3 h
Procedure, shortened: (§3)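 Male CF-1 mice (25–30 g), given 2 mg sodium pentobarbital ip 30 min before tracer. Blocked groups received propranolol iv by tail vein, 0.1 mL of 1 mg/mL. About 30 min later, 0.1 mL of [18F]tracer (1–2 mCi/mL) was injected by tail vein. Mice were killed by cervical dislocation at set times, and organs were weighed and counted. Uptake is %ID/g × body weight/100, average ± SD; n=5 for heart, brain, blood, lung, kidney, liver and bone.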

Mus musculus [4] = experiment: The in vivo tissue distribution of mouse kidney with Propranolol administration after 20 min, value was fractional dose per fractional body weight of the organ; assay type: ADME, organism-based; procedure, shortened: as §3
Mus musculus [5] = experiment: The in vivo tissue distribution of mouse heart with Propranolol administration after 40 min, value was fractional dose per fractional body weight of the organ; assay type: ADME, organism-based; procedure, shortened: as §2
Mus musculus [6] = experiment: The in vivo tissue distribution of mouse heart with Propranolol administration after 90 min, value was fractional dose per fractional body weight of the organ; assay type: ADME, organism-based; conditions: 1.5 h; procedure, shortened: as §2
Mus musculus [7] = experiment: The in vivo tissue distribution of mouse blood with Propranolol administration after 10 min, value was fractional dose per fractional body weight of the organ; assay type: ADME, organism-based; procedure, shortened: as §2
Mus musculus [8] = experiment: The in vivo tissue distribution of mouse blood with Propranolol administration after 120 min, value was fractional dose per fractional body weight of the organ; assay type: ADME, organism-based; conditions: 2 h; procedure, shortened: as §3
Mus musculus [9] = experiment: The in vivo tissue distribution of mouse blood with Propranolol administration after 180 min, value was fractional dose per fractional body weight of the organ; assay type: ADME, organism-based; conditions: 3 h; procedure, shortened: as §3
Mus musculus [10] = experiment: The in vivo tissue distribution of mouse brain with Propranolol administration after 180 min, value was fractional dose per fractional body weight of the organ; assay type: ADME, organism-based; conditions: 3 h; procedure, shortened: as §3
Mus musculus [11] = experiment: The in vivo tissue distribution of mouse brain with Propranolol administration after 20 min, value was fractional dose per fractional body weight of the organ; assay type: ADME, organism-based; procedure, shortened: as §2
Mus musculus [12] = experiment: The in vivo tissue distribution of mouse brain with Propranolol administration after 90 min, value was fractional dose per fractional body weight of the organ; assay type: ADME, organism-based; conditions: 1.5 h; procedure, shortened: as §2
Mus musculus [13] = experiment: The in vivo tissue distribution of mouse blood with Propranolol preadministration in 120 min, value was fractional dose per fractional body weight of the organ; assay type: ADME, organism-based; conditions: 2 h; procedure, shortened: as §1
Mus musculus [14] = experiment: The in vivo tissue distribution of mouse bone with Propranolol administration after 10 min, value was fractional dose per fractional body weight of the organ; assay type: ADME, organism-based, Bone element; procedure, shortened: as §2
Mus musculus [15] = experiment: The in vivo tissue distribution of mouse heart with Propranolol administration after 120 min, value was fractional dose per fractional body weight of the organ; assay type: ADME, organism-based; conditions: 2 h; procedure, shortened: as §3
Mus musculus [16] = experiment: The in vivo tissue distribution of mouse heart with Propranolol administration after 180 min, value was fractional dose per fractional body weight of the organ; assay type: ADME, organism-based; conditions: 3 h; procedure, shortened: as §3
Mus musculus [17] = experiment: The in vivo tissue distribution of mouse lung with Propranolol administration after 10 min, value was fractional dose per fractional body weight of the organ; assay type: ADME, organism-based; procedure, shortened: as §3
Mus musculus [18] = experiment: The in vivo tissue distribution of mouse lung with Propranolol administration after 20 min, value was fractional dose per fractional body weight of the organ; assay type: ADME, organism-based; procedure, shortened: as §3
Mus musculus [19] = experiment: The in vivo tissue distribution of mouse lung with Propranolol administration after 60 min, value was fractional dose per fractional body weight of the organ; assay type: ADME, organism-based; conditions: 1 h; procedure, shortened: as §2
Mus musculus [20] = experiment: The in vivo tissue distribution of mouse liver with Propranolol administration after 40 min, value was fractional dose per fractional body weight of the organ; assay type: ADME, organism-based; procedure, shortened: as §3
Mus musculus [21] = experiment: The in vivo tissue distribution of mouse liver with Propranolol administration after 120 min, value was fractional dose per fractional body weight of the organ; assay type: ADME, organism-based; conditions: 2 h; procedure, shortened: as §2
Mus musculus [22] = experiment: The in vivo tissue distribution of mouse bone without Propranolol preadministration in 10 min, value was fractional dose per fractional body weight of the organ
Mus musculus [23] = experiment: The in vivo tissue distribution of mouse bone without Propranolol preadministration in 180 min, value was fractional dose per fractional body weight of the organ; conditions: 3 h
Mus musculus [24] = experiment: The in vivo tissue distribution of mouse heart without Propranolol preadministration in 40 min, value was fractional dose per fractional body weight of the organ
Mus musculus [25] = experiment: The in vivo tissue distribution of mouse heart without Propranolol preadministration in 90 min, value was fractional dose per fractional body weight of the organ; conditions: 1.5 h
Mus musculus [26] = experiment: The in vivo tissue distribution of mouse brain without Propranolol preadministration in 10 min, value was fractional dose per fractional body weight of the organ
Mus musculus [27] = experiment: The in vivo tissue distribution of mouse brain without Propranolol preadministration in 20 min, value was fractional dose per fractional body weight of the organ
Mus musculus [28] = experiment: The in vivo tissue distribution of mouse brain without Propranolol preadministration in 40 min, value was fractional dose per fractional body weight of the organ
Mus musculus [29] = experiment: The in vivo tissue distribution of mouse liver without Propranolol preadministration in 20 min, value was fractional dose per fractional body weight of the organ
Mus musculus [30] = experiment: The in vivo tissue distribution of mouse blood without Propranolol preadministration in 180 min, value was fractional dose per fractional body weight of the organ; conditions: 3 h
Mus musculus [31] = experiment: The in vivo tissue distribution of mouse liver without Propranolol preadministration in 180 min, value was fractional dose per fractional body weight of the organ; conditions: 3 h
Mus musculus [32] = experiment: The in vivo tissue distribution of mouse kidney without Propranolol preadministration in 40 min, value was fractional dose per fractional body weight of the organ
[33] = The in vivo tissue distribution of mouse kidney without Propranolol preadministration in 180 min, value was fractional dose per fractional body weight of the organ; conditions: 3 h

SMILES | Dose/organ (Mus musculus [1]) | Dose/organ (Mus musculus [2]) | Dose/organ (Mus musculus [3]) | Dose/organ (Mus musculus [4]) | Dose/organ (Mus musculus [5]) | Dose/organ (Mus musculus [6]) | Dose/organ (Mus musculus [7]) | Dose/organ (Mus musculus [8]) | Dose/organ (Mus musculus [9]) | Dose/organ (Mus musculus [10]) | Dose/organ (Mus musculus [11]) | Dose/organ (Mus musculus [12]) | Dose/organ (Mus musculus [13]) | Dose/organ (Mus musculus [14]) | Dose/organ (Mus musculus [15]) | Dose/organ (Mus musculus [16]) | Dose/organ (Mus musculus [17]) | Dose/organ (Mus musculus [18]) | Dose/organ (Mus musculus [19]) | Dose/organ (Mus musculus [20]) | also measured
CC(C[18F])NC[C@H](O)COc1cccc2[nH]c3ccccc3c12 (stereo partly specified) | 0.86 | 0.65 | 0.4 | 2.19 | 0.51 | 0.35 | 0.39 | 0.13 | 0.15 | 0.09 | 0.78 | 0.38 | 0.52 | 0.72 | 0.15 | 0.15 | 5 | 3.26 | 1.1 | 1.66 | Dose/organ (Mus musculus [21]): 0.66; Dose/organ (Mus musculus [22]): 0.65; Dose/organ (Mus musculus [23]): 1.9; Dose/organ (Mus musculus [24]): 0.77; Dose/organ (Mus musculus [25]): 0.61; Dose/organ (Mus musculus [26]): 1.18; Dose/organ (Mus musculus [27]): 0.95; Dose/organ (Mus musculus [28]): 1.09; Dose/organ (Mus musculus [29]): 2.54; Dose/organ (Mus musculus [30]): 0.43; Dose/organ (Mus musculus [31]): 0.88; Dose/organ (Mus musculus [32]): 2.01; Dose/organ [33]: 0.71
CC(C[18F])NC[C@@H](O)COc1cccc2[nH]c3ccccc3c12 (stereo partly specified) | 0.77 | 0.93 | 0.14 | 4.43 | 0.73 | 0.48 | 0.92 | 0.3 | 0.09 | 0.06 | 1.22 | 0.42 | 0.24 | 0.67 | 0.27 | 0.1 | 5.23 | 3.87 | 1.23 | 2.11 | Dose/organ (Mus musculus [21]): 0.94; Dose/organ (Mus musculus [22]): 0.67; Dose/organ (Mus musculus [23]): 1.25; Dose/organ (Mus musculus [24]): 0.76; Dose/organ (Mus musculus [25]): 0.46; Dose/organ (Mus musculus [26]): 0.82; Dose/organ (Mus musculus [27]): 0.66; Dose/organ (Mus musculus [28]): 0.73; Dose/organ (Mus musculus [29]): 4; Dose/organ (Mus musculus [30]): 0.17; Dose/organ (Mus musculus [31]): 0.78; Dose/organ (Mus musculus [32]): 3.3; Dose/organ [33]: 0.67
